The target in test [1] is Tyrosine-protein phosphatase YopH (Yersinia pseudotuberculosis serotype I (strain IP32953)) (UniProt P08538). The test is described as follows: Inhibition of Yersinia pseudotuberculosis YP3-pIB102 YopH at 50 uM. The gist of the method:
(§1)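 Strain YPIII-pIB102 grown overnight at 26 °C in BHI with 25 µg/ml chloramphenicol. Diluted to OD600 0.08 in calcium-depleted BHI (5 mM EGTA, 20 mM MgCl2), with compound at 100, 50, 20 or 10 µM, and shaken 2 h at 37 °C. Culture aliquot added to 25 mM p-nitrophenyl phosphate, 40 mM MES pH 5.0 and 1.6 mM DTT for 15 min at 37 °C. Stopped with NaOH and read at A405. Triplicates; result is % inhibition of secreted YopH activity.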

The test system of test [2] is Yersinia pseudotuberculosis. Put plainly: Effect on T3S in Yersinia pseudotuberculosis 3 pIB29 assessed as inhibition of light emission at 10 uM by luciferase reporter gene assay. The gist of the method:
(§2)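 Strain YPIII-pIB29 (yopE-luxAB transcriptional fusion, lacking YopH), grown overnight at ambient temperature in BHI with 5 mM EGTA and 20 mM MgCl2 to deplete calcium, then adjusted to OD600 0.15-0.25. Compounds in DMSO (≤1% final) at 100, 50, 20 or 10 µM final, in triplicate. Plates shaken 1 h at ambient temperature, then 2 h at 37 °C. Decanal added within 30 min and luminescence read at once. Result is % inhibition of light versus control.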
For orientation: A reporter such as luciferase makes a cellular process visible.

Test [3] has as its target Tyrosine-protein phosphatase YopH (Yersinia pseudotuberculosis serotype I (strain IP32953)) (UniProt P08538). The test is described as follows: Inhibition of Yersinia pseudotuberculosis YP3-pIB102 YopH at 20 uM. The essentials: as §1
Test [4] has as its system Yersinia pseudotuberculosis. Put plainly: Growth inhibition of Yersinia pseudotuberculosis. It is filed as functional, organism-based. The essentials: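 Wild-type YPIII-pIB102 diluted to OD600 0.05-0.1 in BHI with 2.5 mM CaCl2. Grown at 37 °C with shaking, with compound at 10, 20, 50 or 100 µM. Absorbance read at 600 nm periodically, or at 595 nm hourly, over six hours and compared with the control growth curve.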

In test [5] the test system is Yersinia pseudotuberculosis. Put plainly: Effect on T3S in Yersinia pseudotuberculosis 3 pIB29 assessed as inhibition of light emission at 20 uM by luciferase reporter gene assay. The gist of the method:
as §2

Test [6] addresses Tyrosine-protein phosphatase YopH (Yersinia pseudotuberculosis serotype I (strain IP32953)) (UniProt P08538). The test is described as follows: Inhibition of Yersinia pseudotuberculosis YP3-pIB102 YopH at 10 uM. The gist of the method: as §1
The test system of test [7] is Yersinia pseudotuberculosis. The test is described as follows: Effect on T3S in Yersinia pseudotuberculosis 3 pIB29 assessed as inhibition of light emission at 50 uM by luciferase reporter gene assay. The gist of the method:
as §2

Test [8] has as its system Yersinia pseudotuberculosis. The test is described as follows: Effect on T3S in Yersinia pseudotuberculosis 3 pIB29 assessed as inhibition of light emission at 100 uM by luciferase reporter gene assay. The essentials: as §2
Test [9] deals with Tyrosine-protein phosphatase YopH (Yersinia pseudotuberculosis serotype I (strain IP32953)) (UniProt P08538). Put plainly: Inhibition of Yersinia pseudotuberculosis YP3-pIB102 YopH at 100 uM. The essentials:
as §1

Structures are written as SMILES. Calls of active or inactive are those of the source. The calls are words filed in the database; no cut-off is given here.

The values below come from ChEMBL document CHEMBL1137500, “Inhibitors of type III secretion in Yersinia: design, synthesis and multivariate QSAR of 2-arylsulfonylamino-benzanilides” (Bioorg Med Chem, 2007).

A word on the inhibition: it is the change of the read-out against control, counted positive when it falls.

Chain of Tyrosine-protein phosphatase YopH (Yersinia pseudotuberculosis serotype I (strain IP32953)) (P08538 whole entry): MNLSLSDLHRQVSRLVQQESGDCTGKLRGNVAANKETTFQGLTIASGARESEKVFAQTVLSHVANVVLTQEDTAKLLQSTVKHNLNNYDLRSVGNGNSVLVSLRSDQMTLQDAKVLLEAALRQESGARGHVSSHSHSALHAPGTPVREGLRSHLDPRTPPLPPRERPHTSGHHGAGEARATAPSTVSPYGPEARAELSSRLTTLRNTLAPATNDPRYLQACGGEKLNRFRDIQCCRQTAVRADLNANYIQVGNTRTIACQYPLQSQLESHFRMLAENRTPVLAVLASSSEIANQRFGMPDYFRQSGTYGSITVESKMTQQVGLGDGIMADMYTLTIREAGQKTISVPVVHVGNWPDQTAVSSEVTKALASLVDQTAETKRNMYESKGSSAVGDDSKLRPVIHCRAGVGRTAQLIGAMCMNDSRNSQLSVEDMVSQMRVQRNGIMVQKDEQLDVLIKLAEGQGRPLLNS

For `COc1ccc(NC(=O)c2ccc(Cl)cc2NS(=O)(=O)c2ccc(Cl)c(Cl)c2)cc1`, the inhibition in test [1] was 35%; in test [2], 43%; in test [3], 60%; in test [5], 67%; in test [6], 35%; in test [7] it was 72%. In addition, the inhibition was determined as 72% in [8] and 34% in test [9]. Moreover, the outcome in [4] was inactive.

For the molecule `O=C(Nc1ccc2c(c1)OCO2)c1ccc(Cl)cc1NS(=O)(=O)c1ccc(Cl)c(Cl)c1`, the inhibition in test [1] amounted to 64%; in [2], 37%; in test [3], 60%; in test [5], 66%; in [6] it was 33%; in test [7] it was 74%. For the same molecule, the inhibition in test [8] was determined as 69%; in [9], 59%. Also, the outcome in test [4] was inactive.

Take `O=C(Nc1ccc(Cl)c(Cl)c1)c1cc(F)c(F)cc1NS(=O)(=O)c1cc(Cl)cc(Cl)c1O`: the inhibition in test [1] is 80%; in test [2] it was 69%; in [3] it was 82%; in test [5] it was 85%; in test [6], 57%; in test [7] it was 92%. In addition, the inhibition in [8] is 92%; in test [9], 81%. The result in test [4] was inactive.

For the molecule `CN(C)c1ccc(NC(=O)c2cc(Cl)ccc2NS(=O)(=O)c2ccccc2)cc1`, the inhibition in test [2] is 0%; in test [5], 1%; in [7], 2%; in test [8], 1%. For the same molecule, the outcome in test [4] was inactive.

With `O=C(Nc1ccc(F)cc1)c1cc(F)c(F)cc1NS(=O)(=O)c1cccc(F)c1`, the inhibition in test [1] is 63%; in test [2], 22%; in test [3], 54%; in test [5], 51%; in [6] it was 27%; in [7], 71%. The values for the inhibition in test [8] and in test [9] were 75% and 70%, respectively. The result in test [4] was inactive.

For `Cc1ccc(S(=O)(=O)Nc2cc(F)c(F)cc2C(=O)Nc2ccc(Cl)c(Cl)c2)cc1`, the inhibition in test [2] worked out at 57%; in test [5], 9%; in test [7], 1%; in test [8] it was 2%. The outcome in [4] was inactive.

Consider `O=C(Nc1ccc(Cl)c(Cl)c1)c1cc(Cl)ccc1NS(=O)(=O)c1cccc2nsnc12`, for which the inhibition in test [1] amounted to 66%; in test [2], 48%; in test [3], 62%; in test [5], 68%; in [6], 19%; in test [7], 69%. Besides, the values for the inhibition in test [8] and in test [9] were 62% and 63%, respectively. The result in test [4] was inactive.

In the case of `O=C(Nc1ccc(Cl)c(Cl)c1)c1cc(F)c(F)cc1NS(=O)(=O)c1cccc([N+](=O)[O-])c1`, the inhibition in [1] is 74%; in test [2], 9%; in test [3], 67%; in test [5] it was 33%; in test [6], 26%; in test [7], 79%. Besides, the inhibition in test [8] is 90%; in test [9] it was 81%. The result in test [4] was inactive.

In the case of `O=C(Nc1ccc(F)c(F)c1)c1ccc(Cl)cc1NS(=O)(=O)c1cc(Cl)cc(Cl)c1O`, the inhibition in test [2] is 15%; in test [5] it was 50%; in test [7], 86%; in test [8] it was 87%. Further, in test [4], the outcome was inactive.

On to `O=C(Nc1ccc(Cl)cc1)c1ccccc1NS(=O)(=O)c1cccc2nsnc12`, for which the inhibition was -1% in test [2], 5% in test [5], 12% in test [7] and 18% in test [8]. Moreover, the result in test [4] was inactive.

Turning to `O=C(Nc1ccc(F)cc1)c1cc(Cl)ccc1NS(=O)(=O)c1cc(Cl)cc(Cl)c1O`, the inhibition in [2] was determined as 13%; in test [5] it was 43%; in [7] it was 79%; in test [8], 88%. The result in [4] was inactive.

For the molecule `O=C(Nc1ccc2c(c1)OCO2)c1ccc(Cl)cc1NS(=O)(=O)c1ccccc1`, the inhibition in test [1] was determined as 25%; in [2], 4%; in [3], 19%; in test [5] it was 7%; in [6], 14%; in test [7] it was 10%. Moreover, the inhibition was determined as 15% in test [8] and 34% in [9]. Also, in [4], the outcome was inactive.
